Measurements reported in ChEMBL document CHEMBL3632578, “Identification of β-Lapachone Analogs as Novel MALT1 Inhibitors To Treat an Aggressive Subtype of Diffuse Large B-Cell Lymphoma” (J Med Chem, 2015).

Experiments:
[1] = target: T1, Mucosa-associated lymphoid tissue lymphoma translocation protein 1 (Homo sapiens, UniProt Q9UDY8); assay: Inhibition of His-tagged human MALT1 (catalytic domain-339-719 aa) by fluorescence based assay using 25 uM Ac-LRSR-AMC as substrate
T1 sequence (Q9UDY8 whole entry): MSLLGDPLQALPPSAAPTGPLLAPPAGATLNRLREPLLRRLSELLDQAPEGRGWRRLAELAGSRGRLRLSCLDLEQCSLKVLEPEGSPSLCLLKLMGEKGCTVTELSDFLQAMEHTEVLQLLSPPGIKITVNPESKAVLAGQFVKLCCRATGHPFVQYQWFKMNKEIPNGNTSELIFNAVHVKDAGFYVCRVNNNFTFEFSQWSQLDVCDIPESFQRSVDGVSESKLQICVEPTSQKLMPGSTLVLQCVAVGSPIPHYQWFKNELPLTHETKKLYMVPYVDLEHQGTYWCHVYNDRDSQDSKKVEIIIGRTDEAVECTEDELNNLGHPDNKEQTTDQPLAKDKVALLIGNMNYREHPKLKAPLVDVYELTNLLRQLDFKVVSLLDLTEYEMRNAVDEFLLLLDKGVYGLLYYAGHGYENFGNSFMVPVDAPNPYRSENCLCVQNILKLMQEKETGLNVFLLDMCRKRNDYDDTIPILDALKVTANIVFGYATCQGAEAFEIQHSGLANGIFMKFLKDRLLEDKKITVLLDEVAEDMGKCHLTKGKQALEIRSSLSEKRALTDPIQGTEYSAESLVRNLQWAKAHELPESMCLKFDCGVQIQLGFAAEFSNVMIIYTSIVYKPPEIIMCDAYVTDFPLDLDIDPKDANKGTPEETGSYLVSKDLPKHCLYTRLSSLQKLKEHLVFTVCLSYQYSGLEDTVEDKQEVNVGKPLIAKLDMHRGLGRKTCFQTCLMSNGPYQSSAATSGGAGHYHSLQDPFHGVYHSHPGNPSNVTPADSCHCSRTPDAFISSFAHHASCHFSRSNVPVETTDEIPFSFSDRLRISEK

[2] = Antiproliferative activity against human OCI-LY3 cells after 48 hrs by MTT assay; format: functional, cell-based; conditions: OCI-Ly3, 48 h
[3] = target: T1, Mucosa-associated lymphoid tissue lymphoma translocation protein 1; assay: Inhibition of MALT1 in human Jurkat cell lysate preincubated for 2 hrs followed by addition of 25 uM Ac-LRSR-AMC substrate for 3 hrs by fluorescence based assay; format: cell-free
How it was run: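 MALT1 paracaspase activity in Jurkat cell lysate, read as fluorescence from AMC (7-amino-4-methylcoumarin) released when MALT1 cleaves the fluorogenic tetrapeptide Ac-LRSR-AMC. Inhibition is taken against an untreated control. IC50 is the mean of two independent experiments, each run in duplicate.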

[4] = target: T2, Mucosa-associated lymphoid tissue lymphoma translocation protein 1 (Homo sapiens) (UniProt Q9UDY8); assay: Inhibition of MALT1 paracaspase activity in human OCI-LY3 cells assessed as decrease in cleaved CYLD level after 24 hrs by western blot analysis; format: cell-based
T2 sequence (whole entry): T1 sequence (Q9UDY8 whole entry)

[5] = tested on: HuT78; assay: Antiproliferative activity against human HUT78 cells; format: functional, cell-based
[6] = Antiproliferative activity against human SupT1 cells; format: functional, cell-based; conditions: SUP-T1
[7] = Antiproliferative activity against human NK92 cells; format: functional, cell-based
[8] = tested on: A549; assay: Antiproliferative activity against human A549 cells; format: functional, cell-based
[9] = Antiproliferative activity against human MJ cells; format: functional, cell-based

| SMILES | IC50 [1] [µM] | IC50 [3] [µM] | IC50 [2] [µM] | other results |
| --- | --- | --- | --- | --- |
| CC1(C)CCC2=C(O1)c1ccc(Br)cc1C(=O)C2=O | 9.2 | – | 4.1 | – |
| CC1(C)CCC2=C(O1)c1ccc([N+](=O)[O-])cc1C(=O)C2=O | 0.4 | – | 4.6 | – |
| COc1cc2c(cc1OC)C(=O)C1=C(CCC(C)(C)O1)C2=O | – | > 10 | – | – |
| CC1(C)CCC2=C(O1)c1ccc(F)cc1C(=O)C2=O | 1.5 | – | 3.3 | inhibition [4]: Dose-dependent effect |
| CC(C)=CCC1=C(O)C(=O)c2cc(Br)ccc2C1=O | – | > 10 | – | – |
| COc1cc2c(cc1OC)C1=C(CCC(C)(C)O1)C(=O)C2=O | 2.3 | – | 8.5 | – |
| CC1(C)CCC2=C(O1)c1cc(O)ccc1C(=O)C2=O | 9.3 | – | – | – |
| COCCOc1nc(-c2ccc(Cl)c(Cl)c2)n(-c2ccc(NC(=O)CCl)cc2)n1 | 3.3 | – | 2.6 | – |
| O=C1C=C(NCCc2ccccc2)c2ccccc2C1=O | – | > 100 | – | – |
| CC1(C)CCC2=C(O1)c1ccc(C#N)cc1C(=O)C2=O | 1.6 | – | 1.5 | IC50 [5]: 12.3 µM; IC50 [6]: 5.6 µM; IC50 [7]: 17 µM; inhibition [4]: Dose-dependent effect; IC50 [8]: 5.7 µM; IC50 [9]: 16.7 µM |
| CC1(C)CCC2=C(O1)c1ccccc1C(=O)C2=O [LAPACHONE] | 1.2 | 1.9 | 4 | – |
| CC(C)=CCC1=C(O)C(=O)c2cc(F)ccc2C1=O | – | > 10 | – | – |

Further lines, with some results ahead:

| IC50 [1] [µM] | IC50 [3] [µM] | SMILES | IC50 [2] [µM] | other results |
| --- | --- | --- | --- | --- |
| 0.6 | – | COc1ccc2c(c1)C(=O)C(=O)C1=C2OC(C)(C)CC1 | 3.1 | – |
| – | 5.4 | O=C1C=C(NC2CCN(Cc3ccccc3)CC2)c2ccccc2C1=O | – | – |
| – | 11.9 | O=C1C=C(NCCCN2CCCC2)c2ccccc2C1=O | – | – |
| – | 3.1 | O=C(CNC1=CC(=O)C(=O)c2ccccc21)NCCc1ccccc1 | – | – |
| – | 14.4 | O=C1C=C(NCCCN2CCCC2=O)c2ccccc2C1=O | – | – |
| – | 7.8 | COCCNC1=CC(=O)C(=O)c2ccccc21 | > 10 | – |
| – | 4.1 | O=C1C=C(NCC(=O)N2CCCC2)c2ccccc2C1=O | – | – |
| – | 3 | CNC(=O)CNC1=CC(=O)C(=O)c2ccccc21 | 9.4 | – |
| – | 20.4 | CC(C)NC1=CC(=O)C(=O)c2ccccc21 | – | – |
| – | 1.5 | O=C1C=C(NC2CCN(Cc3ccccc3)C2)c2ccccc2C1=O (stereo not drawn) | > 10 | – |
| – | 1.6 | CN(C)CCNC1=CC(=O)C(=O)c2ccccc21 | – | – |
| – | 2.5 | CN(C)C1=CC(=O)C(=O)c2ccccc21 | > 10 | – |
| – | 21.9 | O=C1C=C(NCCN2CCOCC2)c2ccccc2C1=O | – | – |
| – | 14.9 | CC(C)(C)OC(=O)NCCNC1=CC(=O)C(=O)c2ccccc21 | – | – |
| 9.2 | – | COc1ccc2c(c1)C1=C(CCC(C)(C)O1)C(=O)C2=O | 17 | – |
